# Test results published in PMC5034805 (Journal of Clinical Pharmacology, 2015).
# “Also recorded” adds a separate entry of the source. Where two headings read alike, the source gives them in different places.
# Key:
# P‐glycoprotein (P‐gp) = settings: in vitro; cited from earlier work
# [1] = patients with CTCL or PTCL; cited from earlier work
# BCRP = settings: in vitro; cited from earlier work
# [2] = Safety evaluation in the rifampin interaction study; type: in vivo, human (patients with advanced cancer); settings: in two patients; romidepsin 14 mg/m^2 with rifampin 600 mg
# Procedure, shortened: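 Antiemetic prophylaxis; K or Mg supplemented below 3.8 or 0.85 mmol/L. Monitoring through closeout (days 15–20): AE type, severity and relatedness, examinations, vital signs, ECGs, concomitant medications, clinical labs. Summarised descriptively.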
# CYP1A1 = settings: at plasma concentrations that are effective; cited from earlier work
# [3] = Safety evaluation in the ketoconazole interaction study; type: in vivo, human (patients with advanced cancer)
# α1‐acid‐glycoprotein = settings: primarily to α1-acid-glycoprotein; cited from earlier work
# [4] = Rifampin drug–drug interaction study: romidepsin plasma pharmacokinetics; type: in vivo, human (patients with advanced cancer)
# hepatocytes = settings: cited from earlier work
# [5] = Ketoconazole drug–drug interaction study: romidepsin plasma pharmacokinetics; type: in vivo, human (patients with advanced cancer)
# CYP enzymes = settings: at plasma concentrations that are effective; cited from earlier work
# [6] = cited from earlier work
# CYP3A4 = settings: at plasma concentrations that are effective; cited from earlier work
# CYP2B6 = settings: at plasma concentrations that are effective; cited from earlier work
# CYP3A = settings: strong inhibitor of CYP3A; cited from earlier work
# [7] = coadministration with rifampin 600 mg vs alone
# [8] = human, plasma, intravenous, 14 mg/m2
# [9] = coadministration with ketoconazole vs alone
# [10] = human, plasma, intravenous, 8 mg/m2
structure (smiles),measurement,setting,value
C/C=C1\NC(=O)[C@H]2CSSCC/C=C/[C@H](CC(=O)N[C@H](C(C)C)C(=O)N2)OC(=O)[C@H](C(C)C)NC1=O [Romidepsin],Substrate of the efflux transporter P-glycoprotein (P-gp),P‐glycoprotein (P‐gp),substrate
same,Effect of polymorphic variants of CYP3A on systemic exposure,[1],did not affect
same,Substrate of BCRP,BCRP,not a substrate
same,Treatment-emergent SAEs,[2],8
same,Induction of CYP1A1,CYP1A1,nor is it an inducer
same,Deaths during the treatment period,[3]; romidepsin 8 mg/m^2 with ketoconazole 400 mg,No deaths
same,Protein binding,α1‐acid‐glycoprotein,highly protein bound
same,Decrease of romidepsin clearance,[4]; [7],approximately 44%
same,Decrease of romidepsin volume of distribution,[4]; [7],~52%
same,Increase of mean romidepsin Cmax,[4]; [7],~60%
same,Tmax,[4]; [8],2.98 h
same,Vd,[4]; [8],162 L
same,clearance,[4]; [8],193 mL/min
same,half-life,[4]; [8],9.7 h
same,AUC(0-inf),"[4]; human, plasma, iv, 14 mg/m^2",2230 ng·h/mL
same,Cmax,"[4]; human, plasma, iv, 14 mg/m^2",571 ng/mL
same,Uptake into hepatocytes,hepatocytes,actively taken up into the liver; also recorded: active process
same,Increase of mean romidepsin Cmax,[5]; coadministration with ketoconazole 400 mg vs alone,~10%
same,Change of romidepsin clearance,[5]; [9],decreased
same,Change of romidepsin volume of distribution,[5]; [9],decreased
same,Tmax,[5]; [10],3.5 h
same,Vd,[5]; [10],236 L
same,clearance,[5]; [10],282 mL/min
same,half-life,[5]; [10],9.7 h
same,AUC(0-inf),"[5]; human, plasma, iv, 8 mg/m^2",915 ng·h/mL
same,Cmax,"[5]; human, plasma, iv, 8 mg/m^2",229 ng/mL
same,Median Difference of Tmax,"[5]; romidepsin + ketoconazole vs romidepsin alone, Hodges-Lehmann estimate",0
same,Inhibition of CYP enzymes,CYP enzymes,does not inhibit
same,Maximal tolerated dose (MTD),"[6]; given on days 1, 8, and 15 of a 28-day cycle",13.3 mg/m^2
same,Maximal tolerated dose (MTD),[6]; given on days 1 and 5 in a 21-day cycle,17.8 mg/m^2
same,Dose-limiting toxicities,[6]; phase 1 dose escalation,"fatigue, nausea, vomiting, thrombocytopenia (transient and grade 3) and neutropenia"
same,Induction of CYP3A4,CYP3A4,nor is it an inducer
same,Induction of CYP2B6,CYP2B6,nor is it an inducer
CC(=O)N1CCN(c2ccc(OCC3COC(Cn4ccnc4)(c4ccc(Cl)cc4Cl)O3)cc2)CC1 (centres unmarked) [ketoconazole],Increase of AUC of CYP3A substrates,CYP3A,≥ 5 fold
same,Increases in liver enzymes AST or ALT,[3]; ketoconazole 400 mg daily days 4-8 with romidepsin 8 mg/m^2,not observed
